Our source for the IC20 and IC50 values is ChEMBL document CHEMBL1135620, “Cyclosporins: structure-activity relationships for the inhibition of the human FPR1 formylpeptide receptor” (J Med Chem, 2002).

Experiment [1] concerns the target T1, fMet-Leu-Phe receptor (Homo sapiens) (UniProt P21462).
T1 sequence (whole entry): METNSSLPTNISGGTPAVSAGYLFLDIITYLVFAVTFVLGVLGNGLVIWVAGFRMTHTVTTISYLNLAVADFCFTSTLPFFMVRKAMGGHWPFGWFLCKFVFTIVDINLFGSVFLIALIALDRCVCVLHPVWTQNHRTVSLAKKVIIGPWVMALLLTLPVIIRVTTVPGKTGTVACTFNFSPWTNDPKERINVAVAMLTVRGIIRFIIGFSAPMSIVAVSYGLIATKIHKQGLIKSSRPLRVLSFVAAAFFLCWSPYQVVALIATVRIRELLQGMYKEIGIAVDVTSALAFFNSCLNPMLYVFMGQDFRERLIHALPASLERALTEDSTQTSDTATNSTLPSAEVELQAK
Description: Inhibitory activity against Human formylpeptide receptor (FPR) of human leukemia HL-60 cells. Type of experiment: cell-based. The essentials:
(§1)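 HL-60 cells differentiated 48 h with 0.2 mM dibutyryl cAMP, washed, then treated with 5 μM cytochalasin B (5–10 min, 37 °C). Stimulated 10 min with 30 nM f-MLF. N-acetyl-β-D-glucosaminidase release read at 410 nm on p-nitrophenyl substrate after spontaneous-release subtraction. Duplicate wells; IC20/IC50 as mean ± SD of independent experiments.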

Experiment [2] has as its target T2, fMet-Leu-Phe receptor (Homo sapiens, UniProt P21462).
T2 sequence (P21462 whole entry): T1 sequence (whole entry)
Description: Inhibitory activity against human formylpeptide receptor (FPR) of human leukemia HL-60 cells. To be noted: hl-60. Type of experiment: cell-based. The essentials: as §1

SMILES strings stand for the structures.

By IC20 is commonly meant the concentration needed for an effect of 20%. A higher IC20 goes with weaker potency. In general, IC50 refers to the concentration that gives 50% inhibition.

Consider `C/C=C/C[C@@H](C)[C@@H](O)C1NC(=O)[C@H](C(C)C)N(C)C(=O)[C@H](CC(C)C)N(C)C(=O)[C@H](CC(C)C)N(C)C(=O)[C@@H](C)NC(=O)[C@H](C)NC(=O)[C@@H](CC(C)C)N(C)C(=O)[C@@H](C(C)C)NC(=O)[C@@H](CC(C)C)N(C)C(=O)CN(C)C(=O)[C@H](C(C)C)NC1=O` (stereo partly specified), for which, in experiment [1], it took 2000 nM to reach the 20% level (IC20). Also, the IC50 in experiment [2] was > 10000 nM.
In the same order, the values of `C/C=C/C[C@@H](C)[C@@H](O)C1NC(=O)[C@H](C(C)C)N(C)C(=O)[C@H](CC(C)C)N(C)C(=O)[C@H](CC(C)C)N(C)C(=O)[C@@H](C)NC(=O)[C@H](C)NC(=O)[C@@H](CC(C)C)N(C)C(=O)[C@@H](C(C)C)NC(=O)[C@@H](CC(C)C)N(C)C(=O)CN(C)C(=O)[C@H]([C@@H](C)O)NC1=O` (stereo partly specified) are 1500 nM and 5500 nM.
Take `C/C=C/C[C@@H](C)[C@@H](O)C1NC(=O)[C@H](C(C)C)N(C)C(=O)[C@H](CC(C)C)N(C)C(=O)[C@H](CC(C)C)N(C)C(=O)[C@@H](C)NC(=O)[C@H](C)NC(=O)[C@@H](CC(C)C)N(C)C(=O)[C@@H](C(C)C)NC(=O)[C@@H](CC(C)C)N(C)C(=O)CN(C)C(=O)[C@H](CC)NC1=O` (stereo partly specified): the IC20 in experiment [1] is 1900 nM. Also, the midpoint of inhibition in experiment [2], the IC50, lay at 6450 nM.
